APJ ag = agonists of human apelin receptor APJ, primary screen, CHO-K1 cells, PathHunter beta-arrestin, luminescence | 330,000 compounds, 0.11% hits | activation, % at 20 µM | 0% DMSO wells, 100% apelin | P35414 | AID 2520, 2010;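 active = activation more than six SD over the plate average, tested at 20 µM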;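 also: 0% = DMSO alone and 100% = apelin-13 at 10 nM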
Target sequence (P35414 whole entry, looked up): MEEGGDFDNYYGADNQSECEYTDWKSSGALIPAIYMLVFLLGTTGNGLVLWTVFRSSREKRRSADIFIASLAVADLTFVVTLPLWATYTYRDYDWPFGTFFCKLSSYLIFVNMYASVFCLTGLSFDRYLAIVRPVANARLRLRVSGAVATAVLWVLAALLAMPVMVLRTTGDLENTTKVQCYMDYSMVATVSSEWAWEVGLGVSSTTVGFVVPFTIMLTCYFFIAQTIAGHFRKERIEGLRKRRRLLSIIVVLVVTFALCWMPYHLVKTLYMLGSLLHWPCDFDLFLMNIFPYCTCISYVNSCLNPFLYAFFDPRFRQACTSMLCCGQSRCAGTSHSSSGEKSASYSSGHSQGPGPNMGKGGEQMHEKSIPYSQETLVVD
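Assay system: engineered CHO-K1 APJ arrestin reporter cells; Amount: 1000 CHO-K1 reporter cells seeded per well; Dosing: one dose, 20 µM compound, 1% DMSO; Times: compound stimulation 90 min at 25 °C, detection 60 min; Measured by: luminescent beta-gal fragment complementation, chemiluminescent substrate; Read-out: APJ–arrestin association signal; Controls: DMSO vs Apelin-13 10 nM.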
EBI2 block = EBI2 receptor antagonists, beta-arrestin recruitment, primary screen, cell-based, luminescence, 7a,25-OHC stimulation, uHTS. G-protein coupled receptor 183 (Homo sapiens), P32249. 7a,25-OHC stimulated. inhibition, % at 5 µM. 360,000 compounds, 0.81% hits; in the data active = inhibition above about 38%;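 also: enzyme fragment complementation signal reports receptor beta-arrestin coupling in cells; 0% = agonist plus DMSO wells and 100% = wells without agonist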
CCR6 antagonist = CCR6 receptor antagonists, primary screen, cell-based, CHO-K1, luminescence, beta-arrestin, uHTS | 340,000 compounds, 0.49% hits | CHO-K1 CCR6 PathHunter beta-arrestin, CCL20-stimulated | C-C chemokine receptor type 6 (Homo sapiens), P51684 | inhibition, % at 20 µM;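 active = compounds whose inhibition of the agonist-driven luminescence signal at 20 µM reaches about 50%, limit read from the data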;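 also: cells stimulated with CCL20 at 14 nM final; plate controls were DMSO with CCL20 for no effect and DMSO without agonist for full effect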
CXCR6 block = CXCR6 receptor inhibitors, primary screen, cell-based, beta-arrestin, luminescence, CHO-K1 PathHunter, 1536-well. inhibition, % at 20 µM. C-X-C chemokine receptor type 6 (Homo sapiens), O00574. 360,000 compounds, 0.36% hits. AID 602244, 2012; in the data active = inhibition above about 34%, passing the limit was not always enough;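 also: antagonist mode with CXCL16 agonist at 10 nM final; 0% = 10 nM CXCL16 with DMSO and 100% = unstimulated wells without agonist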
APJ antag = antagonists of human apelin receptor APJ, primary screen, CHO-K1 cells, beta-arrestin complementation, luminescence; P35414; inhibition, % at 20 µM; 330,000 compounds, 0.32% hits; AID 2521, 2010;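 active = inhibition above about 40% at 20 µM, limit read from the data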;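 also: cells challenged with 10 nM apelin-13 agonist together with compound; plate controls were apelin-13 plus DMSO wells for no effect and DMSO wells lacking apelin-13 for full effect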
EBI2 antag conf = EBI2 antagonist hit retest, beta-arrestin, confirmation, cell-based, single concentration, luminescence, 7a,25-OHC stimulation; shares compounds with EBI2 block; 7a,25-OHC antagonism; inhibition, % at 5 µM; 2,400 compounds, 29% hits; AID 651997, 2013;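 active = inhibition of at least 50%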
EBI2 ag = EBI2 agonist activity of antagonist hits, confirmation, counter-screen for EBI2 antagonist project, cell-based, single concentration, agonist mode, luminescence. shares compounds with EBI2 block. EBI2-expressing cells, 60 min; 0% vehicle, 100% 7α,25-dihydroxycholesterol control. activation, % at 5 µM. 2,400 tested, under 10 active. AID 652000, 2013;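 active = activation of at least 50%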
bGal counter = E. coli beta-galactosidase enzyme inhibition, confirmation, counter-screen for EBI2 antagonist project, biochemical, luminescence, single concentration. shares compounds with EBI2 block. inhibition, % at 5 µM. 2,400 compounds, 1% hits. purified beta-galactosidase, luminescent Galacton Star, 15 min. AID 652176, 2013;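 active = replicate-average signal at least 3 plate SD below neutral wells, shown as high inhibition, flagging enzyme-inhibiting false positives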;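 also: 0% = DMSO wells with enzyme and 100% = wells lacking enzyme; higher means stronger loss of beta-gal luminescence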
The depositor's hits bear a star; nt = no result given. Hits are enriched below; roughly 1.5% of the tested compounds scored in any of these assays.

SMILES	APJ ag	EBI2 block	CCR6 antagonist	CXCR6 block	APJ antag	EBI2 antag conf	EBI2 ag	bGal counter
COC(=O)c1c(NC(NC(=O)CC(C)C)C(Cl)(Cl)Cl)sc2c1CCC2 (stereo not given)	1	64*	2	-2	17	12	0	6
COC(=O)C1Cc2ccccc2CN1S(=O)(=O)c1ccc(C)cc1 (stereo not given)	1	8	0	7	-10	nt	nt	nt
CCN1CCN(C(=O)c2cc3cc(F)ccc3[nH]2)CC1	-1	55*	-2	5	8	28	1	2
COCc1cc(C)nc2sc(C(=O)Nc3ccccc3OC)c(N)c12	-2	10	-2	12	-19	nt	nt	nt
Cc1ccc2oc(=O)c3cnn(CC(=O)N4CCCc5ccccc54)c3c2c1	-1	53*	4	7	6	22	0	-14
c1ccc(NCc2nnc3n2CCCCC3)cc1	-5	5	8	-10	10	nt	nt	nt
CC(C)c1cccc(C2=CC(=O)C[C@H](c3ccc(F)cc3)C2)c1	-5	18	20	2	1	nt	nt	nt
O=C(NNC(=O)c1cccs1)c1cccnc1	1	-12	3	0	10	nt	nt	nt
CC(C)(C)c1ccc(C(=S)N2CCN(c3ccccc3)CC2)cc1	-2	58*	17	6	20	46	-2	-11
CC(=NCCc1c(C)[nH]c2ccc(OCc3ccccc3)cc12)C1=C(O)CC(c2ccccc2)CC1=O (stereo not given)	0	46*	8	9	7	25	0	5
COc1ccc(OCC(O)CNC(=O)c2ccc(Br)cc2)cc1 (stereo not given)	-2	53*	21	3	-13	36	1	9
C[C@@H](NC(=O)/C(C#N)=C/c1ccc(O)c(O)c1)c1ccccc1	-3	7	40	16	16	nt	nt	nt
CCc1nc2ccc(C(=O)Nc3cccc(OC)c3)cn2c1N(CC)Cc1cccc(Br)c1	nt	13	nt	13	nt	nt	nt	nt
CCN(CC)c1ccc(NC(=O)/C=C\c2ccccc2Cl)cc1	-2	49*	24	13	9	47	1	12
O=C1c2cccc3cccc(c23)C(=O)N1CCN1CCN(CC(O)COc2ccc3ccccc3c2)CC1 (stereo not given)	-3	49*	-1	-2	10	19	0	4
O=C(CN(c1ccccc1)S(=O)(=O)c1ccccc1)NCCSc1nc2ccccc2s1	-1	59*	-2	8	24	53*	1	-3
CCOC(=O)c1cnc2c(cnn2C)c1Oc1ccc(OC)cc1	-5	4	13	-4	26	nt	nt	nt
C[N+](C)(C)CCC(=O)N1C/C(=C/c2ccccc2)C(=O)/C(=C\c2ccccc2)C1	nt	3	13	8	nt	nt	nt	nt
CCOC(=O)N1CCN(C(=O)c2cc3cc(C)ccc3[nH]2)CC1	-3	88*	-14	6	-5	67*	0	7
COc1cccc(/C=C/C(=O)c2ccc(NS(=O)(=O)c3ccc(C)cc3)cc2)c1	-3	62*	23	16	16	45	0	6
CCOC(=O)C[C@H]1c2cc(C(F)(F)F)ccc2S(=O)(=O)N1C(C)C	4	0	7	6	-44	nt	nt	nt
O=[N+]([O-])c1ccc(N2CCCCC2)cc1NCCOc1ccccc1	-2	44*	20	9	27	35	-1	-10
CN(C(=O)c1cccc(NC(=O)Cc2ccc(NC(=O)C3CCN(S(=O)(=O)c4cccc([N+](=O)[O-])c4)CC3)cc2)c1)C1CCC1	nt	77*	9	-5	nt	14	-2	-4
